Laboratory results taken from ChEMBL document CHEMBL1124102, “Synthesis and biodistribution of 99mTc-labeled piperidinyl bis(aminoethanethiol) complexes: potential brain perfusion imaging agents for single photon emission computed tomography” (J Med Chem, 1988).

Assays:
Rattus norvegicus [1] = experiment: Brain Uptake of compound was measured after 2 min of administration; type: functional, organism-based
Procedure, shortened: (§1)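 Tc-99m complex injected into rats, three per time point. At set times, 1 mL blood was drawn by cardiac puncture and the animal was killed by cardiectomy. Organs were excised, weighed and gamma-counted. Percent dose per organ came from comparing tissue counts with dilutions of the injected dose, reported as the mean with the range across the three rats.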

[2] = Ratio of brain dose per gram to the blood dose per gram measured at 2 min; type: functional, tissue-based
Procedure, shortened: (§2)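 Rats (three per time point) were given the Tc-99m complex, then sampled by cardiac puncture, killed, and had organs excised and gamma-counted against injected-dose dilutions. Percent dose/organ was converted to percent dose/gram using mean organ weights (brain 1.65 g; blood 18 g). The ratio is (brain dose/gram)/(blood dose/gram).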

[3] = Ratio of brain dose per gram to the blood dose per gram measured at 15 min; type: functional, tissue-based; procedure, shortened: as §2
Rattus norvegicus [4] = experiment: Brain Uptake of compound was measured after 15 min of administration; type: functional, organism-based; procedure, shortened: as §1

“Tc-labeled 3,3,10,10-tetramethyl-6-(2-methylhexahydro-1-pyridinylmethyl)-1-acetone2,11-dithia-5-azonia-8-azatricyclo[6.3.0.01,5]undecane” gave an Uptake value (Rattus norvegicus [1]) of 0.61, a Ratio [2] of 1.06 and a Ratio [3] of 1.84. It also gave an Uptake value (Rattus norvegicus [4]) of 0.35.

With “Tc-labeled 3,3,10,10-tetramethyl-6-(2,6-dimethylhexahydro-1-pyridinylmethyl)-1-acetone2,11-dithia-5-azonia-8-azatricyclo[6.3.0.01,5]undecane (isomer)” the Uptake value (Rattus norvegicus [1]) was 1.19, the Ratio [2] was 1.98 and the Ratio [3] was 2.07. It also gave an Uptake value (Rattus norvegicus [4]) of 0.54.

In the case of “Tc-labeled 3,3,10,10-tetramethyl-6-(2-methylhexahydro-1-pyridinylmethyl)-1-acetone2,11-dithia-5-azonia-8-azatricyclo[6.3.0.01,5]undecane (isomer)”, the Uptake value (Rattus norvegicus [1]) was 1.8, the Ratio [2] was 4.96 and the Ratio [3] was 3.84. It also gave an Uptake value (Rattus norvegicus [4]) of 0.54.
